Source: PubChem BioAssay
RGS4 act: potentiators or activators of RGS4; HEK293 M3R/inducible RGS4, carbachol calcium flux Fluo4; stronger effect = lower value; B-score at 10 µM; actives 0.92% (n = 310,000); AID 463111;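 active = B-score of the integrated calcium signal more than 4 SD below the library mean, with starting fluorescence not abnormally high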;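 also: negative B-score means reduced calcium response which marks RGS4 activation or potentiation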
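Material: M3R-expressing HEK293 line, RGS4 induced by doxycycline | Schedule: Overnight RGS4 induction, 30 min dye load 37 °C, 20 min compound RT | Measured by: Fluo4 fluorescence kinetic imaging of calcium | Read-out: Integrated calcium ratio converted to B score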
MrgX1 allo act: human MrgX1 positive allosteric modulation, primary screen. MrgX1-HEK293, Fluo-4 calcium flux, FDSS; stronger effect = higher value. Q96LB2. actives 0.63% (n = 310,000). B-score at 10 µM;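 active = plate-corrected calcium response at least 3 library SD above typical, normal starting fluorescence, not activating the receptor alone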;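 also: compound read alongside a low EC10 to EC30 dose of BAM8-22 agonist; peak minus trough fluorescence over baseline measured at the second addition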
Target sequence (Q96LB2 whole entry, looked up): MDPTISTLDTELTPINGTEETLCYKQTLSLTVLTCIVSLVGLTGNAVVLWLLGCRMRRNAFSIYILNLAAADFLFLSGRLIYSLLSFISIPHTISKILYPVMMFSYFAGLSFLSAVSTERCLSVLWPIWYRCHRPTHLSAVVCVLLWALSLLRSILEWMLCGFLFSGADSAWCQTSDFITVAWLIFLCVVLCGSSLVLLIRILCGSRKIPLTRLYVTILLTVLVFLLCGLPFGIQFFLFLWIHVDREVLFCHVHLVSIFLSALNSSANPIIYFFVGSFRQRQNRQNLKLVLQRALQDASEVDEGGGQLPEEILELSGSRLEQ
MrgX1 ag: human MrgX1 receptor agonism, primary screen; MrgX1-HEK293 cells, Fluo-4 calcium fluorescence, agonist mode; stronger effect = higher value; B-score at 10 µM; actives 0.44% (n = 310,000);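 active = calcium response B-score plate-corrected fluorescence ratio at least 3 library SD, with starting fluorescence B-score inside 5 SD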
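Assay system: MrgX1-expressing HEK293 cells / Amount: fifteen thousand cells per well / Doses: test compound in the initial addition of three / Timing: cells plated overnight, dye loaded 0.5 h 37 °C, 0.5 h room temperature / Technique: kinetic calcium dye fluorescence, Fluo-4 NW / Control set: positive and negative controls per plate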
MrgX1 antagonist: blocks BAM8-22 activation of human MrgX1 receptor; MRGX1-HEK293 calcium flux, Fluo-4, BAM8-22 antagonism; stronger effect = lower value; Q96LB2; actives 1.3% (n = 310,000); B-score at 10 µM; AID 588676;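 active = calcium-response B-score plate-corrected more than 3 library SD below zero, starting fluorescence within 5 deviations, no agonist response on first addition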;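 also: peak minus trough fluorescence over baseline after final BAM8-22 challenge near maximal dose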
RGS4 block: human RGS4 inhibition; HEK293 M3R/RGS4 inducible, Fluo-4 calcium flux; stronger effect = higher value; triggered by carbachol at its EC20; AID 463165; actives 0.45% (n = 310,000); P49798; B-score at 10 µM;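 active = B-score, a plate-corrected calcium signal, over three deviations above library mean, with baseline fluorescence within five deviations of library mean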;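 also: RGS4 expression induced by doxycycline in cells with stable M3 receptor; B-score is computed from the integrated fluorescence ratio over baseline after carbachol; higher B-score means a larger calcium signal and so more RGS4 inhibition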
Target sequence (P49798 whole entry, looked up): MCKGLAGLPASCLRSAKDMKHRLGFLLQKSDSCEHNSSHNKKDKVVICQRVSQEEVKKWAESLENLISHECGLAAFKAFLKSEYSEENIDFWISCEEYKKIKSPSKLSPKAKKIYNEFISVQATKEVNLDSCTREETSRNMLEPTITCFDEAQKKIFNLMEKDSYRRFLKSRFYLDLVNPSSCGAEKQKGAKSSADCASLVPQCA
Hep lipid drop: modulators of hepatic lipid droplet formation. AML12 mouse hepatocytes, oleate lipid droplets, BODIPY imaging. actives 0.4% (n = 240,000). AID 1656. inhibition, % at 6.5 µM;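 active = lipid droplet intensity inhibited by at least 50%, with more than 500 cells counted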
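material = mouse AML12 hepatocyte cell line, fixed after treatment | also added = 100 µM oleic acid challenge | doses = compound at 6.5 µM only | schedule = overnight exposure | technique = Image-based BODIPY and DAPI two-channel analysis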
Numbers without * were called inactive; i = inactive; . = no result shown. This is a sample that favours compounds with a hit; in the whole collection about 3.8% have one here.

SMILES | RGS4 act | MrgX1 allo act | MrgX1 ag | MrgX1 antagonist | RGS4 block | Hep lipid drop
CN=C(Nc1cc(C)nn1CCC#N)c1ccccc1 | i | i | i | i | i | .
O=C(CCC(=O)OCC(=O)c1ccc(Cl)cc1Cl)Nc1cccc2cccnc12 | i | i | i | -8.4* | i | .
Cc1ccc(NC(=O)C2CCCN(C(=O)c3ccc(Cl)cc3)C2)c(C)c1 (configuration not stated) | i | i | i | i | i | -8
O=C(Nc1ccc(S(=O)(=O)N2CCCCC2)cc1)c1ccc(CN2CCOCC2)cc1 | i | i | i | -7.7* | i | -1
COc1ccc(C(CCN2CCCCC2)c2c(OC)cc(OC)c3c(-c4ccccc4)cc(=O)oc23)cc1 (configuration not stated) | i | 14* | i | i | i | -1
O=C(NCc1cccnc1)c1ccc(-c2ccccc2[N+](=O)[O-])o1 | i | i | i | -5.9* | i | -14
O=C(O)/C=C/c1ccc([N+](=O)[O-])o1 | i | i | i | -5.2* | i | -5
O=C1OCC2=C1C(c1ccc(F)cc1)CC(=O)N2c1ccccc1 (configuration not stated) | -7.7* | i | i | i | i | 2
O=C(O)CCCN1C(=O)c2ccc(Oc3cccc([N+](=O)[O-])c3)cc2C1=O | i | i | i | i | i | -1
COc1ccc(OC)c(C2C(C#N)=C(N)Oc3c2c(C)nn3-c2ccc(C)cc2)c1 (configuration not stated) | i | i | i | i | i | .
Cc1sc(N(C(=O)CCc2ccccc2)c2ccc(C(=O)O)cc2)nc1-c1ccccc1 | i | i | i | i | i | -3
Cc1ccc(C2=CC(c3ccccc3)n3ncnc3N2)cc1 (configuration not stated) | i | i | i | i | i | .
O=C(Nc1cccc(Cl)c1)c1cc(N=Nc2ccc([N+](=O)[O-])cc2Cl)ccc1O | i | i | i | -4.6* | i | -3
Cc1ccc2c(C(=O)CN3CCSCC3)c(C)[nH]c2c1 | i | i | i | i | i | 2
COc1ccccc1N(CC(=O)N1CCCCCC1)S(=O)(=O)c1ccc(C)cc1 | i | i | i | i | i | -35
CCc1nnc(NC(=O)c2nn(-c3ccccc3)nc2C)s1 | i | i | i | i | i | -8
CC(C)/C=C/C(=O)N1CCCC(N2CCN(c3ccccc3F)CC2)C1 (configuration not stated) | i | i | i | i | i | -2
COc1ccc(NC(=S)NNC(=O)c2ccco2)c(OC)c1 | i | i | i | -5.3* | i | -6
Cc1ccc(CNS(=O)(=O)c2ccc3c(c2)OCCO3)cc1 | i | i | i | i | i | -2
CN(C)/N=C/C=C1\CC/C(=C\c2ccc(Br)cc2)C1=O | i | i | i | i | i | 4
CN1C(=O)/C(=C/c2ccccc2OCc2ccc(F)cc2)N(C)C1=S | -9.6* | i | i | -5.2* | i | -5
Cc1c(CCC(=O)N[C@@H](CC(C)C)C(=O)O)c(=O)oc2cc3oc4c(c3cc12)CCCC4 | i | 14* | i | i | i | 1
COCCN=c1scc(-c2cccs2)n1/N=C/c1ccc(O)c(O)c1O | i | 16* | i | i | i | 31
Cn1nc(-c2ccccc2)c(C#N)c1Sc1cccc(Cl)c1 | -7.3* | i | i | i | i | .
COc1ccc(CCN(Cc2cc3cc(C)cc(C)c3nc2Cl)C(=O)C2CC2)cc1 | -7.2* | i | i | i | i | .
SMILES | RGS4 act | MrgX1 allo act | MrgX1 ag | MrgX1 antagonist | RGS4 block | Hep lipid drop
COc1ccc2[nH]c3c(c2c1)CCN1C(=O)N([C@@H](C)C(=O)NC2CCCCC2C)C(=O)[C@]31C (some centres not stated) | i | i | i | i | i | -38
Cn1c(CNC(=O)c2ccco2)nnc1SCC(=O)c1ccc(Br)cc1 | i | i | i | i | i | -5
CCOc1ccc(CCNC(=O)c2cccc(S(=O)(=O)N3CC(C)OC(C)C3)c2)cc1OCC (configuration not stated) | i | i | i | -6.5* | i | .
CN(C)CCC(=O)C(Cc1ccccc1)c1ccccc1 (configuration not stated) | i | i | i | i | i | .
CCOC(=O)c1ccc2c(c1)n(CC)c(/C=C/N(C)c1ccccc1)[n+]2CC | i | i | i | -5* | i | -60
COc1ccc(CCN2C(=O)CSC2=Nc2ccc(C(C)C)cc2)cc1OC | -7.2* | i | i | i | i | -14
C=CCNc1nc(-c2cccc(OC)c2O)nc2ccccc12 | i | i | i | i | i | .
CCCc1ccccc1OCCNC(=O)c1cc(=O)n(C)c(=O)n1C | i | i | i | i | i | 7
CCOc1cc(C=O)ccc1OCCn1c([N+](=O)[O-])cnc1C | i | i | i | i | i | -6
COc1ccc(-c2nn(-c3ccccc3)cc2/C=N/NC(=O)c2cccc(S(=O)(=O)Nc3ccccc3Cl)c2)cc1 | i | i | i | -5* | i | -4
Cc1cccc(NC(=S)NNC(=O)COc2ccc(Cl)cc2Cl)c1 | i | 10* | i | i | i | -14
Cc1[nH]n(-c2ccccc2)c(=O)c1N=Nc1ccccc1 | i | i | i | i | i | 54*
C#CCOCCOCCOCCNc1nc(N2CCN(C(=O)[C@H](Cc3cc4ccccc4[nH]3)n3cc(C(N)CC(C)C)nn3)CC2)nc(N2CCN(C(=O)[C@H](CCC(=O)O)n3cc(C(N)[C@H](C)CC)nn3)CC2)n1 (some centres not stated) | i | 8.9* | i | i | i | 2
CCOC(=O)N1CCN(C(=O)c2cn(CC)c3cc(N4CCN(C)CC4)c(F)cc3c2=O)CC1 | i | i | i | -7.6* | i | 0
CN1CCN(CC#CCC(O)(c2ccccc2)c2ccccc2)CC1 | i | i | i | i | i | -27
CCc1ccc2c(CN3CCc4ccccc43)cc(=O)oc2c1 | i | i | 38* | i | i | .
CN(C)CC(CCCCC(CN(C)C)C(=O)c1ccccc1)C(=O)c1ccccc1 (configuration not stated) | i | i | i | i | i | -1
C(=N\N(Cc1ccccc1)c1ccccc1)/c1cccnc1 | -7.9* | i | i | i | i | -14
